Assay results published in ChEMBL document CHEMBL2029285, “Structure-based design of novel class II c-Met inhibitors: 1. Identification of pyrazolone-based derivatives” (J Med Chem, 2012).

Legend:
[1] = molecular target: T1, Hepatocyte growth factor receptor (Homo sapiens, UniProt P08581); test: Inhibition of recombinant c-met-mediated gastrin phosphorylation by HTRF assay
[2] = Clearance in Sprague-Dawley rat at 2 mg/kg, iv; format: ADME, organism-based; set-up: dose 2 mg/kg, route intravenous; conditions: in vivo
Procedure, shortened: (§1)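 Male Sprague-Dawley rats, 3 animals per study, given 2 mg/kg iv as a solution in DMSO. Clearance, steady-state volume and half-life were derived from plasma pharmacokinetics.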

Mus musculus [3] = test: Inhibition of HGF-mediated c-met autophosphorylation in Balb/c mouse liver at 10 mg/kg, po administered 2 hrs before and measured after 5 mins of HGF stimulation by electrochemiluminescent assay; format: functional
Procedure, shortened: (§2)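 Balb/c mice were gavaged at 10, 30 or 100 mg/kg. At 2 h postdose, human HGF was injected iv and livers were harvested 5 min later. Phospho-c-Met was quantified by electrochemiluminescent assay and compared with vehicle + HGF. Mean ± SD, n = 3. Terminal plasma concentrations were measured.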

[4] = molecular target: Vascular endothelial growth factor receptor 2 (Homo sapiens, UniProt P35968); test: Inhibition of VEGFR2
Mus musculus [5] = test: Inhibition of HGF-mediated c-met autophosphorylation in po dosed Balb/c mouse liver compound administered 2 hrs before and measured after 5 mins of HGF stimulation by electrochemiluminescent assay; format: functional; procedure, shortened: as §2
[6] = AUC in Sprague-Dawley rat at 5 mg/kg, po; format: ADME, organism-based; set-up: dose 5 mg/kg, route oral; conditions: plasma
Procedure, shortened: (§3)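 Male Sprague-Dawley rats, 3 animals per study, dosed orally at 5 mg/kg as a suspension in 1% Tween 80, 99% OraPlus.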

[7] = Volume of distribution at steady-state in Sprague-Dawley rat at 2 mg/kg, iv; format: ADME, organism-based; set-up: dose 2 mg/kg, route intravenous; conditions: in vivo, read-out: Vdss; procedure, shortened: as §1
[8] = molecular target: Insulin-like growth factor 1 receptor (Homo sapiens) (UniProt P08069); test: Inhibition of IGF1R
[9] = Elimination half life in Sprague-Dawley rat at 2 mg/kg, iv; format: ADME, organism-based; set-up: dose 2 mg/kg, route intravenous; conditions: in vivo, read-out: beta t1/2 (converted); procedure, shortened: as §1
[10] = Oral bioavailability in Sprague-Dawley rat at 5 mg/kg; format: ADME, organism-based; conditions: in vivo; procedure, shortened: as §3
[11] = molecular target: T1, Hepatocyte growth factor receptor; test: Inhibition of HGF-mediated c-met autophosphorylation in serum-starved human PC3 cells after 1 hr by electrochemiluminescent immunoassay; format: cell-based, PC-3

COc1ccc2c(OCc3nnc4ccc(-c5cc(F)c(F)c(F)c5)cn34)ccnc2c1
Ki [1]: 4.8 nM

COc1cc2nccc(Oc3ccc(NC(=O)c4c(C)n(C)n(-c5ccccc5)c4=O)cc3F)c2cc1OC
clearance [2]: 0.583 mL/min/kg | inhibition in vivo at 10 mg/kg (Mus musculus [3]): 85% | INH [4]: 6.2 nM | ED90 (Mus musculus [5]): < 30 mg/kg | inhibition (Mus musculus [5]): Dose-dependent effect | AUC [6]: 258 µM·h | Vd [7]: 0.242 L/kg | INH [8]: 65 nM | half-life [9]: 4.6 h | bioavailability [10]: 94%

COc1cc2nccc(Oc3ccc(N(C)C(=O)c4c(C)n(C)n(-c5ccccc5)c4=O)cc3F)c2cc1OC
IC50 [11]: > 20000 nM | Ki [1]: > 20000 nM

COc1cc2nccc(Oc3ccc(NC(=O)N4CCN(c5ccccc5)C4=O)cc3F)c2cc1OC
IC50 [11]: 53 nM | Ki [1]: 1.7 nM

COc1cc2nccc(Oc3ccc(NC(=S)NC(=O)Cc4ccccc4)cc3F)c2cc1OC
Ki [4]: 103 nM
